Results gathered from unrelated publications.
Lines come from different studies, so protocols differ.
Organism: Acinetobacter baumannii
Observed: microbial growth

Compound | test | test system | conditions | MIC
Nc1nc(-c2ccc3nc(-c4cc(C(F)(F)F)cc(C(F)(F)F)c4)[nH]c3c2)c[nH]1 | broth dilution | AB5075 | – | 50 µM
CCCCCCC#Cc1cncc(-c2nnc(SCc3cc([N+](=O)[O-])cc([N+](=O)[O-])c3)n2C2CCNCC2)c1 | broth dilution | ATCC17978 | – | 64 µg/mL
CC1(C)S[C@@H]2[C@H](NC(=O)[C@H](N)c3ccccc3)C(=O)N2[C@H]1C(=O)O | broth dilution | ATCCBAA1605 | – | > 64 µg/mL
CCCCCCC#Cc1cncc(-c2nnc(SCc3ccc([N+](=O)[O-])o3)n2CCCN)c1 | broth dilution | ATCC17978 | – | 32 µg/mL
C[C@@H](O)[C@H]1C(=O)N2C(C(=O)O)=C(S[C@@H]3CN[C@H](C(=O)N(C)C)C3)[C@H](C)[C@H]12 | broth dilution | ATCC19606 | – | 0.5 µg/mL
CCCCCCCCN=c1ccn(CCCCCCCCCCn2ccc(=NCCCCCCCC)cc2)cc1 | – | ATCC17978 | – | 1 µM
CCCCCCC#Cc1cncc(-c2nnc(SCc3cc([N+](=O)[O-])cc([N+](=O)[O-])c3)n2CCOC2OC(CN)C(O)C2O)c1 (stereo not shown) | broth dilution | ATCC17978 | – | 64 µg/mL
N[C@@H](Cc1c[nH]c2ccc(Cl)cc12)C(=O)O | – | ATCC17978 | 18 h | > 200 µM
CNC(C)C1CCC(N)C(OC2C(N)CC(N)C(OC3OCC(C)(O)C(NC)C3O)C2O)O1 (stereo not shown) | broth dilution | ATCCBAA1605 | – | > 64 µg/mL
[H]/N=C(\N/C(=N/[H])NCCCCCCNC(=N)NC(=N)Nc1ccc(Cl)cc1)Nc1ccc(Cl)cc1 | – | ATCC17978 | – | 8 µM
